The source made the active and inactive calls. The calls are words filed in the database; no cut-off is given here. Bounds are passed on as bounds.

Assay [1] has as its system K562. Put plainly: Phototoxicity against human K562 cells exposed to irradiation with 2.5 J/cm'2 UVA light prior to 72 hrs drug exposure by MTT assay. Format: functional, cell-based. The following applies: K562, light or radiation study. The method in brief: (§1)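 Phototoxicity panel: NCTC-2544 keratinocytes, LoVo adenocarcinoma, K562 and Jurkat leukemia cells. Cells with compound received UVA at 2.5 or 3.75 J/cm2. Cell growth was measured by MTT after 72 h of exposure. IC50 is the concentration inhibiting growth by 50%.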

Assay [2] deals with LoVo. Put plainly: Cytotoxicity against human LoVo cells after 72 hrs by MTT assay. Format: functional, cell-based. (In general: Formazan colour is commonly taken as a measure of viable cells.)
In assay [3] the test system is Jurkat. Put plainly: Phototoxicity against human Jurkat cells exposed to irradiation with 3.75 J/cm'2 UVA light prior to 72 hrs drug exposure by MTT assay. Format: functional, cell-based. The following applies: light or radiation study. In outline: as §1
Assay [4] relates to Jurkat. Kind of assay: Cell cycle arrest in 2.5 J/cm'2 UVA light irradiated human Jurkat cells assessed as accumulation at G1 phase at 5 uM after 24 hrs by DNA cytometry. The class given is functional. In outline: (§2)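 Jurkat (T-cell leukemia) cells were UVA-irradiated at 2.5 J/cm2 in the presence of 5 µM compound. DNA content was analysed by flow cytometry 24 h after irradiation. Controls were non-irradiated cells and cells irradiated without compound. A representative experiment is shown, repeated two times.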

Assay [5] deals with Jurkat. Kind of assay: Induction of lipid peroxidation in 2.5 J/cm'2 UVA light irradiated human Jurkat cells at 5 uM by TBARS test. Format: functional, cell-based.
The subject of assay [6] is Jurkat. Kind of assay: Cytotoxicity against human Jurkat cells after 72 hrs by MTT assay. Format: functional, cell-based.
A short description of assay [7]: Phototoxicity against human NCTC-2544 cells exposed to irradiation with 3.75 J/cm'2 UVA light prior to 72 hrs drug exposure by MTT assay. The class given is cell-based. The following applies: NCTC-2544, light or radiation study. The method in brief: as §1
Assay [8] relates to Jurkat. Put plainly: Induction of lipid peroxidation in 2.5 J/cm'2 UVA light irradiated human Jurkat cells at 10 uM by TBARS test. The class given is functional, cell-based.
For assay [9], the system named is K562. Put plainly: Cytotoxicity against human K562 cells after 72 hrs by MTT assay. The class given is functional, cell-based. The following applies: K562, 72 h.
Assay [10] deals with LoVo. Put plainly: Phototoxicity against human LoVo cells exposed to irradiation with 3.75 J/cm'2 UVA light prior to 72 hrs drug exposure by MTT assay. Format: functional, cell-based. The following applies: light or radiation study. The method in brief:
as §1

Assay [11] concerns K562. Put plainly: Phototoxicity against human K562 cells exposed to irradiation with 3.75 J/cm'2 UVA light prior to 72 hrs drug exposure by MTT assay. Format: functional, cell-based. The following applies: K562, light or radiation study. In outline: as §1
For assay [12], the system named is Jurkat. Kind of assay: Cell cycle arrest in 2.5 J/cm'2 UVA light irradiated human Jurkat cells assessed as accumulation at subG1 phase at 5 uM after 24 hrs by DNA cytometry. The class given is functional. In outline: as §2
For assay [13], the system named is Jurkat. Kind of assay: Phototoxicity against human Jurkat cells exposed to irradiation with 2.5 J/cm'2 UVA light prior to 72 hrs drug exposure by MTT assay. The following applies: light or radiation study. The class given is functional, cell-based. The method in brief:
as §1

The test system of assay [14] is Jurkat. Put plainly: Cell cycle arrest in 2.5 J/cm'2 UVA light irradiated human Jurkat cells assessed as accumulation at S phase at 5 uM after 24 hrs by DNA cytometry. The class given is functional. The method in brief: as §2
Assay [15] in a line: Phototoxicity against human NCTC-2544 cells exposed to irradiation with 2.5 J/cm'2 UVA light prior to 72 hrs drug exposure by MTT assay. Format: cell-based. The following applies: NCTC-2544, light or radiation study. In outline:
as §1

A short description of assay [16]: Cytotoxicity against human NCTC-2544 cells after 72 hrs by MTT assay. Format: cell-based. The following applies: NCTC-2544, 72 h.
For assay [17], the system named is LoVo. Kind of assay: Phototoxicity against human LoVo cells exposed to irradiation with 2.5 J/cm'2 UVA light prior to 72 hrs drug exposure by MTT assay. Format: functional, cell-based. The following applies: light or radiation study. In outline:
as §1

Assay [18] concerns Jurkat. Put plainly: Cell cycle arrest in 2.5 J/cm'2 UVA light irradiated human Jurkat cells assessed as accumulation at G2/M phase at 5 uM after 24 hrs by DNA cytometry. Format: functional. In outline: as §2
Assay [19] has as its system Jurkat. Put plainly: Induction of lipid peroxidation in 2.5 J/cm'2 UVA light irradiated human Jurkat cells at 20 uM by TBARS test. The class given is functional, cell-based.

Turning to `CCOC(=O)c1c2c(c(C)n1Cc1ccccc1)-c1oc(=O)c(C(=O)OC)cc1CC2`, the IC50 in assay [1] is 6.1 µM; in assay [2], > 20 µM; in assay [3] it was 3.7 µM; in assay [6] it was > 20 µM; in [7], 10 µM; in assay [9], > 20 µM. The IC50 in assay [10] was 7.3 µM; in [11], 2.7 µM; in [13], 8.4 µM; in assay [15] it was 14 µM; in assay [16] it was > 20 µM; in assay [17] it was 7.7 µM. Also, the Activity in [4] is 44.7%; in [12], 14.8%; in [14], 44.2%; in assay [18], 11.7%. The result in assay [5], in assay [8] and in [19] was Active.
On to `CCOC(=O)c1cc2c(oc1=O)-c1c(c(C(=O)OCC)n(Cc3ccccc3)c1C)CC2`, for which the IC50 was 7.5 µM in [1]; > 20 µM in assay [2]; 7.2 µM in assay [3]; > 20 µM in assay [6]; 10.9 µM in [7]; > 20 µM in [9]. Moreover, the IC50 was 9.6 µM in assay [10]; 7.3 µM in assay [11]; 8.2 µM in assay [13]; 14.6 µM in assay [15]; > 20 µM in [16]; 10.5 µM in assay [17]. The Activity in assay [4] is reported as 44.7%; in assay [12] it was 17.2%; in assay [14], 37.6%; in assay [18], 17.7%. In addition, the outcome in assay [5], in [8] and in assay [19] was Active.

For orientation: IC50 means the concentration at which inhibition is half-maximal. Higher therefore signals a need for much substance.

The values are drawn from ChEMBL document CHEMBL1153919, “Pyrano[2,3-e]isoindol-2-ones, new angelicin heteroanalogues” (Bioorg Med Chem Lett, 2009).
